Entries after “also recorded” stand apart in the source; their conditions may differ. Where two headings read alike, the source gives them in different places.

Series [1] addresses p53-Y220C DBD (Homo sapiens, UniProt P04637, M133L/N239Y/N268D/V203A/Y220C). In words: Isothermal titration calorimetry. The series is classed as binding.
In series [2] the target is p53 Y220C DBD (94-312) (Homo sapiens, UniProt P04637, M133L/N239Y/N268D/V203A/Y220C). Description: Light scattering assay, aggregation kinetics at 37°C. The format is biochemical. The conditions noted are these: for slowing of initial rate of Y220C aggregation relative to PK9318: 15 μM compound.
Series [3] concerns HUH-7 cells (homozygous p53-Y220C). In words: Cell viability, 72 h incubation. The series is classed as cell-based, human. The conditions noted are these: for p53-Y220C-dependent cell viability reduction: HUH-7 versus HUH-7 p53 KO. In a few lines:
(§1)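 HUH-7 (Y220C) cells and an isogenic CRISPR/Cas9 p53 knockout clone (HUH7-F1: codon-124 frameshift on one allele, deletion of residues 125–223 on the other) were exposed to 0.6–15 μM test compound for 72 h. Viability was read in quadruplicate and normalized to blank (=1) and no-cell (=0) controls. Data are mean ± SEM of triplicates, with a paired t-test comparing parental and knockout lines.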

Series [4] in a line: Cell viability, 72 h incubation, isogenic knockout. The following applies: human. The series is classed as cell-based, human. In outline: as §1
For series [5], the system named is NUGC-3 (Y220C) and NUGC-4 (wild-type p53). In words: Cell viability of gastric cancer cell lines, 72 h. The series is classed as cell-based, human. The conditions noted are these: NUGC-3 (Y220C) versus NUGC-4 (wild-type p53).
Series [6] addresses stabilized p53-Y220C DBD (Homo sapiens, UniProt P04637, M133L/N239Y/N268D/V203A/Y220C). In words: Differential scanning fluorimetry. The format is binding. The following applies: compound concentration 250 μM, 8-μM protein. In a few lines: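 Thermal shift by DSF used 8 μM stabilized human p53 DBD (residues 94–312, M133L/V203A/N239Y/N268D plus Y220C) with 10× SYPRO Orange. Buffer was 25 mM KPi pH 7.2, 150 mM NaCl, 1 mM TCEP, with 5% (v/v) DMSO final. Test compound was at 250 μM. ΔTm = Tm(mutant + ligand) − Tm(mutant), averaged over replicate runs.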

Series [7] deals with p53 wild type (Homo sapiens, UniProt P04637). Description: DSF with wild type p53 DBD. The format is binding. The following applies: same conditions as in Table 1 (250 μM). In outline: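 Thermal shift of the p53 DNA-binding domain (8 μM) with 10× SYPRO Orange in 25 mM KPi (pH 7.2), 150 mM NaCl, 1 mM TCEP, at 5% (v/v) final DMSO. Test compound was present at 250 μM. ΔTm = Tm (protein + ligand) − Tm (protein alone).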

The test system of series [8] is cancer cell lines with homozygous Y220C mutation. The conditions noted are these: cited from earlier work.
Series [9] has as its system HUH-7 p53 KO cells (HUH7-F1). Description: Cell viability, 72 h incubation, isogenic knockout. The format is cell-based, human. The following applies: 0.6 to 15 μM, 72 h, HUH-7 p53 KO. In outline: as §1
Setting [10] is: read-out: ITC KD, ¶ single measurement with ITC fit error, # mean of at least three independent measurements with SEM.

Broadly, the Kd is the concentration at which binding is half-saturated. By viability is commonly meant the share of living cells, or the viability signal relative to a control. Consider `CCn1c2ccc(CNC)cc2c2ccc(-c3cc(C)cs3)cc21` [PK9328], for which the Kd in series [1] (setting [10]) was found to be 1.7 ± 0.2 µM. Moreover, the “slowing of initial rate of Y220C aggregation relative to PK9318” value in series [2] is “by a factor of two”. Further, the cell viability entry in [3] (7.5 μM, 72 h, HUH-7) was “complete viability loss”. Moreover, the “concentration inducing viability loss” value in series [3] (72 h, HUH-7) is given as not below 3.75 mM. In addition, the “p53-Y220C-dependent cell viability reduction” value was “p53-Y220C-dependent cell viability reduction was observed” in series [3] (72 h) and “Y220C-mutant-specific viability reduction” in series [3] (72 h, listed as PK3328). This compound displayed a viability at 72 h, 7.5 µM in series [4] of more than 50%. The “preferential viability reduction in p53-Y220C cells” value (“preferential viability reduction” below) in series [5] was “preferential viability reduction in p53-Y220C cells”.
Regarding `CCn1c2ccc(CNC)cc2c2ccc(-c3cccs3)cc21` [PK9318], in series [6] (250 µM), the “DSF ΔTM (°C)” value was found to be 3.6 ± 0.2 °C. For the same compound, the “lowering of initial aggregation rate versus no compound” value in series [2] (30 μM compound, 1:10 protein–ligand ratio) is “approximately sixfold lower initial aggregation rate”. In [3] (15 μM, 72 h, HUH-7), the cell viability result is recorded as “complete viability loss”. Besides, the “concentration inducing viability loss” value in [3] (72 h, HUH-7) is reported as not below 3.75 mM. Also, the “p53-Y220C-dependent cell viability reduction” value in series [3] (72 h) is given as “p53-Y220C-dependent cell viability reduction was observed; also recorded: Y220C-mutant-specific viability reduction”. Moreover, the viability at 7.5 µM in series [3] (Homo sapiens, Huh-7, 72 h, read-out: cell viability) came to 58%. In series [4], this compound showed a viability at 72 h, 7.5 µM of 88% and a viability at 72 h, 15 µM of 40%. Also, the “preferential viability reduction” value in series [5] was “preferential viability reduction in p53-Y220C cells”.
For `CCn1c2ccc(CNC)cc2c2ccc(-c3cscn3)cc21` [PK9323], the “stabilization of the wild type in DSF” value in series [7] was “neither the starting scaffold PK083 nor the second-generation carbazole PK9323 did show any stabilization of the wild type”. Further, the “preferential viability reduction” value in series [5] is “preferential viability reduction in p53-Y220C cells”.
Compound `CCOc1ccc2c3cc(CNC)ccc3n(CC)c2c1` [PK9295] yielded a Kd in series [1] of 62 ± 6.5 µM.
As for `CCn1c2ccc(CNC)cc2c2ccc(-c3ccco3)cc21` [PK9320], the “DSF ΔTM (°C)” value in series [6] (250 µM) turned out to be 3.7 ± 0.0 °C. In addition, the Kd in [1] (setting [10]) came out at 4 µM. In series [5], the “preferential viability reduction” value is “preferential viability reduction in p53-Y220C cells”.
For the compound `Cn1cc(-c2ccccc2)c(-n2cccc2)n1` [PK7088], the “effect in Y220C cancer cell lines” value in series [8] was “induced a mutant-specific increase in the amount of correctly folded protein and upregulation of p53 target genes p21 and NOXA”.
Regarding `CCn1c2ccc(CNC)cc2c2ccc(-c3ccc(C)s3)cc21` [PK9327], in [2], the “slowing of initial rate of Y220C aggregation relative to PK9318” value was “by a factor of two”.
Consider `CCn1c2ccc(CNC)cc2c2ccc(-c3ccoc3)cc21` [PK9321], for which the Kd in [1] (setting [10]) amounted to 5.6 ± 1.1 µM.
Consider `CCn1c2ccc(CNC)cc2c2ccc(Br)cc21` [PK9284], for which the “DSF ΔTM (°C)” value in series [6] is 3.0 ± 0.1 °C. Moreover, the “affinity increase compared with PK083” value in [1] is on record as “ca. tenfold”. The Kd in series [1] (setting [10]) worked out at 14.2 ± 2 µM.
With `CCn1c2ccc(CNC)cc2c2ccc(-c3cc(C)c(C)s3)cc21` [PK9329], the effect on viability entry is “did not have a significant effect on the viability” in series [3] (0.6 to 15 μM, 72 h, HUH-7) and “did not have a significant effect on the viability” in [9]. For the same compound, the “p53-Y220C-dependent cell viability reduction” value in series [3] (72 h) is given as “did not show any p53-Y220C-dependent viability reduction”.
